Laboratory results as given in paper PMC4479701 (mBio, 2015).
Converted amounts (≈) assume the structure as drawn.

Experiments:
C. albicans SC 5314 = experiment: Mouse model of invasive candidiasis; assay type: in vivo, mouse (CBA/J); settings: after 21 days of infection; 1.2 mg/kg/day i.p.; 8 mice per group
How it was run: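 Female CBA/J mice, 8 weeks old (8 per group), were infected i.v. with 100 µl containing 10^5 C. albicans SC-5314. Test compound was given i.p. at 1.2 mg/kg/day in 100 µl PBS with 0.4% DMSO immediately after inoculation; untreated mice received vehicle. Survival was monitored. Organs of survivors were homogenized in 10 ml PBS, diluted tenfold, and plated on YPD at 30°C for 72 h for CFU.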

C. neoformans [1] = experiment: Transmission electron microscopy, intracellular vesicles; assay type: cell-based; settings: 4 µg/ml, 6 h; untreated 0.33 ± 0.36
C. neoformans cells [2] = experiment: In vitro passages, development of resistance; assay type: cell-based; settings: 15 days of in vitro passages (120 generations), 10^6 cells/ml; data not shown
[3] = tested on: GlcCer synthesis in C. neoformans; experiment: In vivo labeling with [3H]palmitate, TLC of GlcCer; assay type: cell-based; settings: [3H]palmitate labeling
P. murina [4] = experiment: Murine pneumocystosis, CD4-depleted; assay type: in vivo, mouse (C3H/HeN); settings: 1.25 mg/kg/day
How it was run: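 Twelve mice were CD4-depleted with 300 µg GK 1.5 antibody i.p. on days 1, 3 and 7. They were infected by exposure to P. murina-infected mice, then given 100 µg GK 1.5 i.p. weekly for 6 weeks. Treatment followed at 1.25 or 12.5 mg/kg/day for 14 days, with GK 1.5 continued; controls received vehicle.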

C. neoformans cells [5] = experiment: In vitro killing assay; assay type: cell-based
How it was run: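 An overnight C. neoformans culture was washed in PBS and resuspended in HEPES-buffered YNB, pH 7.4. 2 × 10^4 cells were exposed to 1, 2 or 4 µg/ml test compound in 10 ml (0.4% DMSO final), at 37°C, 5% CO2, on a rotary shaker at 200 rpm. Aliquots taken at time points were diluted, plated on YPD, incubated 72 h at 30°C, and CFU counted.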

[6] = tested on: sphingolipids of C. neoformans; experiment: Sphingolipid profiling by TLC and LC-MS; assay type: cell-based; settings: LC-MS; D0 data not shown
P. murina [7] = experiment: Murine pneumocystosis, corticosteroid-immunosuppressed; assay type: in vivo, mouse (C3H/HeN); settings: mice immunosuppressed with corticosteroids
How it was run: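 Corticosteroid-immunosuppressed mice were infected with P. murina by cohousing with seed mice for 2 weeks. […] Treatment lasted 13 days. Lung homogenate slides were stained with Diff-Quik for trophic forms and cresyl echt violet for asci.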

In vitro toxicity = assay type: cell-based, murine; settings: mouse, J774.16 macrophage cells
How it was run: (§1)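 J774.16 murine macrophages were kept in DMEM with 10% FBS and 1% pen-strep, and used until passage eight. At passage 7, 10^5 cells/well were allowed to adhere for 14 h. Test compound was then added at 0.1 to 100 µg/ml, with drug-free wells as controls. Incubation at 37°C, 5% CO2.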

J774 cells = experiment: In vitro toxicity; assay type: cell-based, murine
How it was run: as §1

C. neoformans [8] = experiment: Mouse model of cryptococcosis, intravenous infection; assay type: in vivo, mouse (CBA/J); settings: 8 mice per group, vehicle 7.0 ± 1.1
[9] = In vivo toxicity, blood work; parameters: species or system mouse (CBA/J)
How it was run: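 Female CBA/J mice, 4 weeks old: five received 1.2 mg/kg/day test compound for 60 days, and three controls received a daily solvent injection. On day 60, blood was collected into one K2EDTA tube and one plain tube allowed to clot.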

C. neoformans [10] = experiment: Mouse model of cryptococcosis, intranasal infection; assay type: in vivo, mouse (CBA/J); settings: 1.2 mg/kg/day i.p.
How it was run: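 Mice (10 per group) were infected by nasal inoculation of 20 µl containing 5 × 10^5 C. neoformans. Test compound was given i.p. at 1.2 mg/kg/day in 100 µl PBS with 0.4% DMSO, starting 2 h after inoculation. Survival followed up to 60 days. Organs of survivors were homogenized in 10 ml PBS, diluted serially 1:10, plated on YPD, and incubated at 30°C for 72 h for CFU.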

Candida spp. = experiment: In vitro susceptibility; assay type: cell-based; settings: most Candida spp. examined
How it was run: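 Inoculum prepared per CLSI M27-A3. Plates incubated at 37°C with 5% CO2 for 24 to 96 h. MIC was the lowest concentration inhibiting 50% of growth versus the drug-free control. Minimum fungicidal concentration was also measured: serial dilutions from wells were plated on YPD agar, and MFC was the lowest concentration yielding three or fewer colonies (99% of inoculum killed).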

[11] = tested on: GlcCer synthesis in J774.16 cells; experiment: Labeling of mammalian cells with [3H]palmitate, TLC of GlcCer; assay type: cell-based, murine; settings: [3H]palmitate labeling, 6 h
How it was run: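 J774.16 macrophages (5 × 10^6 cells/ml) adhered for 14 h in six-well plates. They were exposed for 4 h to test compound at the concentrations used for the fungal labeling, then given 30 µCi/ml [3H]palmitic acid for a further 2 h.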

C. neoformans [12] = experiment: Synergism assay; assay type: cell-based
Cryptococcus neoformans = experiment: In vitro susceptibility testing; assay type: cell-based; settings: Cryptococcus neoformans

Compound: O=C(NN=Cc1ccc(O)c(Br)c1)c1cccc(Br)c1 [D0, 3-bromo-N′-(3-bromo-4-hydroxybenzylidene) benzohydrazide]
- mice still alive (C. albicans SC 5314): 75%
- numbers of vesicles per square micrometer of cell surface area (C. neoformans [1]): 0.93 ± 0.54
- development of resistance (C. neoformans cells [2]): did not develop resistance
- synthesis of GlcCer [3]: significantly inhibited
- survival (P. murina [4]): significantly improved survival
- toxicity (P. murina [4]): no apparent signs of toxicity
- type of killing (C. neoformans cells [5]; time-kill assay, 37°C, 5% CO2, pH 7.4): time-dependent killing
- dead cells (C. neoformans cells [5]; within 24 h): 100%
- levels of C18 hydroxyceramide and its desaturated and methylated forms [6]: decreased
- toxicity (P. murina [7]): some toxicity
- EC50 at 48 h (In vitro toxicity): 50 µg/mL (≈ 126 µM)
- EC50/MIC80 selectivity index (J774 cells; J774 EC50 versus MIC): > 100
- selectivity index (EC50/MIC ratio) (J774 cells; macrophage cell line): > 50
- survival, days postinfection (C. neoformans [8]; 1.2 mg/kg/day i.p.): 10.5 ± 4.2 days
- all other blood parameters for liver and kidney function ([9]; after 60 days of treatment): normal
- tolerability in animals ([9]; mouse, in vivo): well tolerated
- brain tissue burden (CFU) (C. neoformans [10]): eradication of fungal cells
- lung tissue burden (CFU) (C. neoformans [10]): decrease of fungal load
- mice surviving C. neoformans infection (C. neoformans [10]; up to 60 days, 10 mice per group): 70%
- in vitro susceptibility (Candida spp.): resistant
- synthesis of mammalian GlcCer or other sphingolipids [11]: no significant changes
- interaction category (C. neoformans [12]; combined with caspofungin): additive (additive effect, FIC = 1)
- interaction category (C. neoformans [12]; combined with fluconazole): highly synergistic
- interaction category (C. neoformans [12]; combined with tunicamycin): additive (additive effect, FIC = 1)

Compound: C[C@@H]1[C@H](O)[C@@H](C)/C=C/C=C/C=C/C=C/C=C/C=C/C=C/[C@H](O[C@@H]2O[C@H](C)[C@@H](O)[C@H](N)[C@@H]2O)C[C@@H]2O[C@](O)(C[C@@H](O)C[C@@H](O)[C@H](O)CC[C@@H](O)C[C@@H](O)CC(=O)O[C@H]1C)C[C@H](O)[C@H]2C(=O)O [amphotericin B, reference compound]
- survival, days postinfection (C. neoformans [8]; 1.2 mg/kg/day i.p.): 23.5 ± 6.5 days

Compound: OC(Cn1cncn1)(Cn1cncn1)c1ccc(F)cc1F [fluconazole, reference compound]
- MIC (Cryptococcus neoformans): > 64 µg/mL
- survival, days postinfection (C. neoformans [8]; 10 mg/kg/day i.p.): 10 ± 2 days
